In article PMC4241044 (Journal of Clinical Pharmacology, 2014):
Read-outs that look alike come from different tables or passages of the source. Marks after values point to notes of the source that are not given here. One block for each molecule: values may come before it.

What was measured:
[1] = Erythromycin trough plasma concentrations, attainment of steady state; format: in vivo, human; details: erythromycin 500 mg tid, visual inspection
How it was run: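 Erythromycin 500 mg tid was given for 6 days in treatment periods 2 and 3. Trough plasma was sampled before the morning erythromycin dose on days 2–6 and on the morning of day 7, then stored frozen. Assay was LC/MS/MS after methanol protein precipitation, on a reverse-phase column at 40 °C. Steady state was judged visually from concentration–time plots.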

[2] = format: in vivo, human; details: for AUC(0-inf) / Cmax / Vd/F / Tmax / half-life: human, plasma, oral; for Tmax: median (minimum–maximum); for half-life: t½; for increase in AUC∞ / increase in Cmax: compared with normal renal function; for DNAUC∞ (dose-normalized AUC∞) / DNCmax (dose-normalized Cmax): dose-normalized to 10 mg
[3] = 2.5–10 mg dose range under fasting conditions and 10–20 mg dose range under fed conditions; ref previous Phase I studies; cited from earlier work
[4] = target: Factor Xa activity (Homo sapiens, UniProt P00742); assay: Factor Xa inhibition in plasma; format: in vivo
[5] = Rivaroxaban urine pharmacokinetics; format: in vivo, human; details: arithmetic mean (SD); for CL renal: human, urine and plasma, oral, CLR, renal clearance
[6] = cited from earlier work
[7] = system: prothrombin time (PT); assay: Prothrombin time prolongation in plasma; format: in vivo, human
How it was run: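 Subjects were grouped by mean of two Cockcroft–Gault CLCR estimates: ≥80 (normal), 50–79 (mild) and 30–49 mL/min (moderate). […] PT blood was drawn at −1 h (baseline) and 0.5–48 h post-dose. […] Log-transformed geometric mean ratios with 90% CI; completers only.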

[8] = Safety and tolerability; format: in vivo, human
How it was run: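 Monitoring was continuous and covered bleeding events and other treatment-emergent adverse events, with severity and relation to study drugs. Vital signs, ECG, haematology, clinical chemistry, PT/aPTT and urinalysis were checked, plus regular physical examinations. Subjects were grouped by Cockcroft–Gault CLCR. […] Analysis included all subjects receiving ≥1 study-drug dose.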

[9] = previous study, cited from earlier work
[10] = steady-state erythromycin; previous Phase I drug–drug interaction study; cited from earlier work
[11] = Mild RI, rivaroxaban 10 mg + erythromycin 500 mg tid
[12] = Moderate RI, rivaroxaban 10 mg + erythromycin 500 mg tid
[13] = 10 mg, geometric mean, Normal RF, rivaroxaban 10 mg
[14] = 10 mg, rivaroxaban 10 mg, mild renal impairment, arithmetic mean (SD)
[15] = rivaroxaban 5 mg + erythromycin 500 mg tid, mild renal impairment, arithmetic mean (SD)
[16] = rivaroxaban 5 mg + erythromycin 500 mg tid, moderate renal impairment, arithmetic mean (SD)
[17] = rivaroxaban 10 mg + erythromycin 500 mg tid, normal renal function, arithmetic mean (SD)
[18] = rivaroxaban 10 mg + erythromycin 500 mg tid, moderate renal impairment, arithmetic mean (SD)
[19] = rivaroxaban 5 mg + erythromycin 500 mg tid, mild renal impairment
[20] = rivaroxaban 10 mg + erythromycin 500 mg tid, moderate renal impairment
[21] = mild renal impairment, rivaroxaban 10 mg with steady-state erythromycin, rivaroxaban 10 mg alone
[22] = mild renal impairment, rivaroxaban 10 mg
[23] = moderate renal impairment, rivaroxaban 10 mg with steady-state erythromycin, rivaroxaban 10 mg alone
[24] = moderate renal impairment, rivaroxaban 10 mg
[25] = mild renal impairment vs normal renal function, rivaroxaban 10 mg
[26] = moderate renal impairment vs normal renal function, rivaroxaban 10 mg
[27] = normal renal function, rivaroxaban 10 mg + erythromycin vs rivaroxaban alone
[28] = rivaroxaban 5 mg + erythromycin 500 mg tid, moderate renal impairment
[29] = rivaroxaban 10 mg + erythromycin 500 mg tid, mild renal impairment
[30] = rivaroxaban 10 mg + erythromycin 500 mg tid, normal renal function

Factor Xa activity, sequence (P00742 235-488 limits assumed): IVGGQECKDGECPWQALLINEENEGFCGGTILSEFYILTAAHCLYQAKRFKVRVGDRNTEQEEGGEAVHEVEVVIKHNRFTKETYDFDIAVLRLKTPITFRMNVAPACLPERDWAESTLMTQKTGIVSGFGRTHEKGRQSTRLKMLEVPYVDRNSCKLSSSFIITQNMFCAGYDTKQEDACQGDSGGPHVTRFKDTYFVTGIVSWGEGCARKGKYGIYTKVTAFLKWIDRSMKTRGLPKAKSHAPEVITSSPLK
Factor Xa activity, sequence (P00742 41-179 partner limits assumed): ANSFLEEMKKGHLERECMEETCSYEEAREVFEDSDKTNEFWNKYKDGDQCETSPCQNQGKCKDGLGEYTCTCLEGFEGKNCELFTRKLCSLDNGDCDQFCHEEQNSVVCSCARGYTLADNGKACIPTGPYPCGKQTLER

attainment of steady-state plasma concentrations [1]: obtained by the morning of day 5
SMILES: CC[C@H]1OC(=O)[C@H](C)[C@@H](O[C@H]2C[C@@](C)(OC)[C@@H](O)[C@H](C)O2)[C@H](C)[C@@H](O[C@@H]2O[C@H](C)C[C@H](N(C)C)[C@H]2O)[C@](C)(O)C[C@@H](C)C(=O)[C@H](C)[C@@H](O)[C@]1(C)O [erythromycin]

AUC∞, geometric mean [2, 11]: 3,078.7 ng · h/mL | Cmax, geometric mean [2, 11]: 0.2772 µg/mL | Cmax, geometric mean [2, 12]: 0.29242 µg/mL | AUC∞, geometric mean ([2]; Moderate RI, rivaroxaban 10 mg + erythromycin 500 mg tid, n = 7): 3,475.5 ^a ng · h/mL | Cmax, geometric mean ([2]; Normal RF, rivaroxaban 10 mg): 0.17817 µg/mL | AUC(0-inf) ([2]; 10 mg, geometric mean, Mild RI, rivaroxaban 10 mg): 2 µg·h/mL | AUC(0-inf) ([2]; 10 mg, geometric mean, Moderate RI, rivaroxaban 10 mg): 2.04 µg·h/mL | AUC(0-inf) [2, 13]: 1.75 µg·h/mL | AUC(0-inf) [2, 14]: 2.02 µg·h/mL | Cmax [2, 13]: 0.178 µg/mL | Vd/F [2, 14]: 77.3 L | Tmax ([2]; 10 mg, rivaroxaban 10 mg, mild renal impairment): 3 h | Tmax ([2]; 10 mg, rivaroxaban 10 mg, moderate renal impairment): 3 h | half-life [2, 14]: 9.9 h | AUC(0-inf) [2, 15]: 1.97 µg·h/mL | AUC(0-inf) [2, 16]: 1.98 µg·h/mL | AUC(0-inf) [2, 17]: 2.47 µg·h/mL | Cmax [2, 18]: 0.323 µg/mL | Cmax [2, 17]: 0.256 µg/mL | Vd/F [2, 15]: 37.5 L | Vd/F ([2]; rivaroxaban 10 mg + erythromycin 500 mg tid, mild renal impairment, arithmetic mean (SD)): 46 L | Vd/F [2, 18]: 40.9 L | Vd/F [2, 17]: 44.2 L | Tmax [2, 19]: 3 h | Tmax [2, 20]: 3 h | half-life [2, 16]: 10 h | increase in AUC∞ [2, 21]: approximately 76% | increase in Cmax [2, 21]: ~56% | increase in AUC∞ [2, 22]: approximately 15% | increase in Cmax [2, 22]: ~23% | increase in AUC∞ [2, 23]: ~99% | increase in Cmax [2, 23]: ~64% | increase in AUC∞ [2, 24]: approximately 17% | increase in Cmax [2, 24]: ~36% | DNAUC∞ (dose-normalized AUC∞) [2, 15]: 3,935 (1,671) ng · h/mL | DNCmax (dose-normalized Cmax) [2, 15]: 358 (109) ng/mL | DNAUC∞ (dose-normalized AUC∞) [2, 16]: 3,961 (1,020) ng · h/mL | DNCmax (dose-normalized Cmax) [2, 16]: 329 (104) ng/mL | Factor Xa inhibition AUC0–48h, geometric mean [4, 12]: 842.3 | Factor Xa inhibition Emax, geometric mean [4, 12]: 53.61 | Factor Xa inhibition AUC0–48h, geometric mean ([4]; Normal RF, rivaroxaban 10 mg): 593.43 | Factor Xa inhibition Emax, geometric mean ([4]; Normal RF, rivaroxaban 10 mg): 39.38 | increase in Factor Xa inhibition AUC0–48h [4, 25]: approximately 16% | increase in Factor Xa inhibition Emax [4, 25]: ~17% | increase in Factor Xa inhibition AUC0–48h [4, 26]: approximately 3% | increase in Factor Xa inhibition Emax [4, 26]: ~17% | Factor Xa inhibition AUC0–48h lower by [4, 27]: approximately 8% | increase in Factor Xa inhibition Emax [4, 27]: approximately 18% | CL renal [5, 19]: 15.9 mL/min | CL renal [5, 28]: 9.25 mL/min | CL renal [5, 29]: 19.2 mL/min | CL renal [5, 20]: 13.3 mL/min | CL renal [5, 30]: 34.3 mL/min
SMILES: O=C(NC[C@H]1CN(c2ccc(N3CCOCC3=O)cc2)C(=O)O1)c1ccc(Cl)s1 [Rivaroxaban, rivaroxaban]
dose proportionality (based on AUC) [3]: dose-proportional | Ae, cumulative amount excreted into the urine over 48 hours [5, 19]: 1.56 (0.692) mg | Ae, cumulative amount excreted into the urine over 48 hours [5, 28]: 1.04 (0.531) mg | Ae, cumulative amount excreted into the urine over 48 hours [5, 29]: 3.29 (0.893) mg | Ae, cumulative amount excreted into the urine over 48 hours [5, 20]: 2.74 (1.10) mg | Ae, cumulative amount excreted into the urine over 48 hours [5, 30]: 4.80 (0.851) mg | Ae, cumulative amount excreted into the urine over 48 hours ([5]; rivaroxaban 10 mg, mild renal impairment): 2.49 (0.697) ^a mg | Ae, cumulative amount excreted into the urine over 48 hours ([5]; rivaroxaban 10 mg, moderate renal impairment): 1.30 (0.654) mg | Ae, cumulative amount excreted into the urine over 48 hours ([5]; rivaroxaban 10 mg, normal renal function): 3.51 (0.773) mg | dose metabolized via CYP2J2 [6]: 14% | dose metabolized via CYP3A4/3A5 [6]: approximately 18% | dose metabolized via CYP-independent hydrolysis [6]: 14% | drug excreted unchanged by the kidneys [6]: approximately 36% | fraction of the absorbed dose hepatically metabolized ([6]; via CYP3A4/3A5, CYP2J2 and CYP-independent mechanisms): approximately two-thirds | fraction of the absorbed dose eliminated as unchanged drug in the urine ([6]; via P-gp-mediated and ABCG2-mediated secretion): third | Prothrombin time AUC0–48h, geometric mean [7, 11]: 118.7 | Prothrombin time Emax, geometric mean [7, 11]: 9.85 | Prothrombin time AUC0–48h, geometric mean [7, 12]: 115.1 | Prothrombin time Emax, geometric mean [7, 12]: 10.02 | Prothrombin time AUC0–48h, geometric mean ([7]; Normal RF, rivaroxaban 10 mg): 67.82 | Prothrombin time Emax, geometric mean ([7]; Normal RF, rivaroxaban 10 mg): 8.24 | increase in PT Emax [7, 25]: ~5% | change in PT AUC0–48h [7, 26]: did not seem to change significantly | change in PT Emax [7, 26]: did not seem to change significantly | increase in PT AUC0–48h [7, 27]: approximately 22% | increase in PT Emax [7, 27]: ~10% | subjects reporting bleeding events ([8]; 1 NRF, 3 moderate RI, all mild in intensity, of 29 enrolled): Four | tolerability ([8]; single dose 5 mg or 10 mg, regardless of renal function and erythromycin co-administration): well tolerated | increase in AUC∞ ([9]; mild renal impairment vs normal renal function): approximately 44% | increase in AUC∞ ([9]; moderate renal impairment vs normal renal function): ~52% | increase in AUC∞ [10]: approximately 34% | increase in Cmax [10]: approximately 34%
